# Assay results from ChEMBL document CHEMBL5500387, “Design, synthesis of combretastatin A-4 piperazine derivatives as potential antitumor agents by inhibiting tubulin polymerization and inducing autophagy in HCT116 cells” (Eur J Med Chem, 2024).
# Calls of active or inactive are those of the source. The rule behind the calls is not given here.
# How the values were obtained:
# HCT-116 [1] = test: Antitumor activity against human HCT-116 cells xenografted in female BALB/c nude mouse assessed as tumor growth inhibition at 40 mg/kg, ip administered every 2 days for 20 days by vernier caliper relative to control; format: functional; conditions: HCT-116, 480 h, time 20 day, read-out: TGI
# Method in brief: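 HCT116 cells (5×10^7/0.2 mL/mouse) injected subcutaneously beside the right forelimb of 5-week-old female BALB/c nude mice. At 100 mm³ tumour volume, mice randomised by weight and tumour size into four groups of ten. Saline vehicle control ip. Dosing for 20 days, then euthanasia and tumour weighing. Caliper diameters used; volume = W²×L/2.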
# A549 [2] = test: Induction of cell cycle arrest in human A549 cells assessed as accumulation of cells at G2/M phase at 0.3 uM measured after 24 hrs by PI/RNase staining based analysis (reference value: 10.22%); format: functional
# HCT-116 [3] = test: Induction of cell cycle arrest in human HCT-116 cells assessed as accumulation of cells at S phase at 0.1 uM measured after 24 hrs by PI/RNase staining based flow cytometry analysis (reference value: 38.29%); format: functional
# [4] = Selectivity index, ratio of IC50 for human NCM460 cells to IC50 for human HCT-116 cells; format: toxicity; conditions: NCM460 cells and HCT-116 cells, read-out: Ratio IC50
# Method in brief: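 The selectivity index is IC50 in NCM460 normal colonic epithelial cells (RPMI-1640, 10% FBS) divided by IC50 in HCT116. Both were measured by 72 h CCK-8 viability at 2×10^3 cells/well with A450 read-out.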
# A549 [5] = test: Induction of apoptosis in human A549 cells assessed as dead cells at 0.1 uM measured after 24 hrs by Annexin V-APC/PI staining based flow cytometry analysis (reference value: 0.50%); format: functional
# A549 [6] = test: Induction of cell cycle arrest in human A549 cells assessed as accumulation of cells at G2/M phase at 0.2 uM measured after 24 hrs by PI/RNase staining based analysis (reference value: 10.22%); format: functional
# A549 [7] = test: Induction of cell cycle arrest in human A549 cells assessed as accumulation of cells at S phase at 0.2 uM measured after 24 hrs by PI/RNase staining based analysis (reference value: 24.95%); format: functional
# HCT-116 [8] = test: Induction of cell cycle arrest in human HCT-116 cells assessed as accumulation of cells at S phase at 0.2 uM measured after 24 hrs by PI/RNase staining based flow cytometry analysis (reference value: 38.29%); format: functional
# A549 [9] = test: Induction of apoptosis in human A549 cells assessed as live cells at 0.3 uM measured after 24 hrs by Annexin V-APC/PI staining based flow cytometry analysis (reference value: 96.91%); format: functional
# A549 [10] = test: Induction of apoptosis in human A549 cells assessed as late apoptotic cells at 0.1 uM measured after 24 hrs by Annexin V-APC/PI staining based flow cytometry analysis (reference value: 0.86%); format: functional
# A549 [11] = test: Induction of apoptosis in human A549 cells assessed as early apoptotic cells at 0.1 uM measured after 24 hrs by Annexin V-APC/PI staining based flow cytometry analysis (reference value: 1.73%); format: functional
# SK-MES-1 = test: Cytotoxicity against human SK-MES-1 cells assessed as inhibition of cell proliferation measured after 72 hrs by CCK-8 assay; format: functional, cell-based; conditions: SK-MES-1, 72 h
# Method in brief: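 Cells seeded at 2×10^3 per well and grown overnight in 10% FBS medium: HCT116 in McCoy's 5A, A549 and AGS in F-12K, SK-MES-1 in DMEM. Compounds added at varied concentrations with 0.1% DMSO control, 72 h at 37 °C. 10% CCK-8 for 2 h, then A450 read. Survival = (As−Ab)/(Ac−Ab)×100%. IC50 from curve fitting.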
# A549 [12] = test: Induction of cell cycle arrest in human A549 cells assessed as accumulation of cells at G2/M phase at 0.1 uM measured after 24 hrs by PI/RNase staining based analysis (reference value: 10.22%); format: functional
# A549 [13] = test: Induction of apoptosis in human A549 cells assessed as live cells at 0.1 uM measured after 24 hrs by Annexin V-APC/PI staining based flow cytometry analysis (reference value: 96.91%); format: functional
# [14] = Octanol-water partition coefficient, log P of the compound at pH 7.4 at 4 mg measured after 24 hrs by liquid chromatography; format: physicochemical
# Method in brief: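 4 mg of compound was dissolved in 1 mL water-saturated n-octanol and held 24 h at room temperature, then centrifuged. The supernatant was mixed with an equal volume of octanol-saturated water, stood 24 h, centrifuged and the phases separated. Phase concentrations were measured by LC standard curves. log P = log(C_octanol/C_water). At least three independent runs.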
# A549 [15] = test: Induction of apoptosis in human A549 cells assessed as early apoptotic cells at 0.2 uM measured after 24 hrs by Annexin V-APC/PI staining based flow cytometry analysis (reference value: 1.73%); format: functional
# A549 [16] = test: Induction of cell cycle arrest in human A549 cells assessed as accumulation of cells at G0/G1 phase at 0.3 uM measured after 24 hrs by PI/RNase staining based analysis (reference value: 41.91%); format: functional
# A549 [17] = test: Induction of apoptosis in human A549 cells assessed as dead cells at 0.3 uM measured after 24 hrs by Annexin V-APC/PI staining based flow cytometry analysis (reference value: 0.50%); format: functional
# HCT-116 [18] = test: Induction of cell cycle arrest in human HCT-116 cells assessed as accumulation of cells at G2/M phase at 0.3 uM measured after 24 hrs by PI/RNase staining based flow cytometry analysis (reference value: 28.83%); format: functional
# Tubulin (Homo sapiens) [19] = biological target: T1, Tubulin (Homo sapiens) (UniProt P68371+Q9H4B7+P0DPH7+P68366+Q13509+Q71U36+P04350+Q3ZCM7+P07437+P68363+Q9BQE3+Q6PEY2+Q13885+Q9BVA1+Q9BUF5); test: Inhibition of tubulin polymerization in human HCT-116 cells measured after 48 hrs by immunofluorescent staining based analysis; format: cell-based; conditions: dose 0.1-0.3 µM
# Method in brief: (§1)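 HCT116 cells (1×10^5/well suspension) settled on glass slides overnight at 37 °C, 5% CO2. Treated 48 h with 0.1, 0.2 or 0.3 μM, or 0.1% DMSO. Fixed in 4% paraformaldehyde, permeabilised with 0.5% Triton X-100, blocked. Anti-α-tubulin (1:4000) at 4 °C overnight, then Alexa488 anti-mouse IgG 1 h. DAPI mount, confocal imaging.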
# Tubulin (Homo sapiens) [20] = biological target: T1, Tubulin (Homo sapiens); test: Disruption of microtubule network in human HCT-116 cells at 0.1 to 0.3 uM measured after 48 hrs by immunofluorescent staining based analysis; format: cell-based; conditions: dose 0.1-0.3 µM; method in brief: as §1
# HCT-116 [21] = test: Inhibition of cell invasion in human HCT-116 cells measured after 48 hrs by crystal violet staining based fluorescent inverted microscopic analysis; format: functional; conditions: dose 0.1-0.3 µM
# Method in brief: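 Transwell inserts were coated with Matrigel (1:3 in serum-free medium). HCT116 cells (1×10^4) in serum-free medium went in the upper chamber, with complete medium as stimulus. Treated with 0.1, 0.2 or 0.3 μM or 0.1% DMSO for 48 h at 37 °C. Fixed in 4% paraformaldehyde, stained with 0.1% crystal violet, and imaged. Counts analysed by ImageJ. At least three replicates.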
compound,measurement,setting,value
COc1ccc(/C=C(/C(=O)N2CCN(c3ccc(C)cc3)CC2)c2cc(OC)c(OC)c(OC)c2)cc1O,inhibition in vivo at 40 mg/kg,HCT-116 [1],12.7%
same,Activity,A549 [2],5.65%
same,Activity,HCT-116 [3],31.95%
same,selectivity ratio,[4],4.8
same,Activity,A549 [5],0.83%
same,Activity,A549 [6],8.51%
same,Activity,A549 [7],13.76%
same,Activity,HCT-116 [8],21.17%
same,Activity,A549 [9],68.79%
same,Activity,A549 [10],2.78%
same,Activity,A549 [11],10.34%
same,IC50,SK-MES-1,423 nM
same,Activity,A549 [12],5.75%
same,Activity,A549 [13],86.04%
same,logD at 24 h,[14],-0.013
same,Activity,A549 [15],17.43%
same,Activity,A549 [16],87.18%
same,Activity,A549 [17],1.25%
same,Activity,HCT-116 [18],88.26%
same,inhibition,Tubulin (Homo sapiens) [19],Dose-Dependent Effect
same,Activity,Tubulin (Homo sapiens) [20],Active
same,inhibition,HCT-116 [21],Dose-Dependent Effect
